Data reported in ChEMBL document CHEMBL1130120, “N-arylpiperazinyl-N'-propylamino derivatives of heteroaryl amides as functional uroselective alpha 1-adrenoceptor antagonists” (J Med Chem, 1997).

Assays:
[1] = target: T1, Alpha-1D adrenergic receptor (Rattus norvegicus, UniProt P23944); assay: Antagonistic activity against rat aorta for affinity estimates representative of the Alpha-1D adrenergic receptor; format: functional, tissue-based; settings: read-out: pA2 (converted)
T1 sequence (P23944 whole entry): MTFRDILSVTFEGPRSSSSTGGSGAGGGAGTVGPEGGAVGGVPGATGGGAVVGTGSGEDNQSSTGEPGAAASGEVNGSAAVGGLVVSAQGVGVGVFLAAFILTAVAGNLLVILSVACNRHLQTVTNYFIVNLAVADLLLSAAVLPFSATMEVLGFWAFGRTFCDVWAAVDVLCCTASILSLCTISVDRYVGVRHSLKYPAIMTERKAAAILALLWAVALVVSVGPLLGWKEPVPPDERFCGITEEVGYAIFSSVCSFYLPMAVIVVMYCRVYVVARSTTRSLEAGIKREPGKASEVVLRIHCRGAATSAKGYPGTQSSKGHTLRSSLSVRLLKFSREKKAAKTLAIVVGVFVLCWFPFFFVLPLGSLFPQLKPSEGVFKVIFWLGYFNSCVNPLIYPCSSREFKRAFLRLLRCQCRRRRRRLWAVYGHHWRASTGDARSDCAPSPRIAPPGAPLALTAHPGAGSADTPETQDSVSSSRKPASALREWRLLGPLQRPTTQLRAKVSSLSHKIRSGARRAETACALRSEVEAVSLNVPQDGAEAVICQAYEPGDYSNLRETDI
Summary of the method: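 Isolated smooth-muscle tissue with cumulative norepinephrine concentration–effect curves (rat aorta, human lower urinary tract). Affinity obtained by full Schild regression for some antagonists. […] Competitive, reversible interaction at a single subtype assumed.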

[2] = target: T2, Alpha-1A adrenergic receptor (Oryctolagus cuniculus, UniProt O02824); assay: Antagonistic activity against alpha 1A/1L receptor was assessed in a rabbit bladder neck functional assay; settings: read-out: pA2 (converted)
T2 sequence (O02824 whole entry): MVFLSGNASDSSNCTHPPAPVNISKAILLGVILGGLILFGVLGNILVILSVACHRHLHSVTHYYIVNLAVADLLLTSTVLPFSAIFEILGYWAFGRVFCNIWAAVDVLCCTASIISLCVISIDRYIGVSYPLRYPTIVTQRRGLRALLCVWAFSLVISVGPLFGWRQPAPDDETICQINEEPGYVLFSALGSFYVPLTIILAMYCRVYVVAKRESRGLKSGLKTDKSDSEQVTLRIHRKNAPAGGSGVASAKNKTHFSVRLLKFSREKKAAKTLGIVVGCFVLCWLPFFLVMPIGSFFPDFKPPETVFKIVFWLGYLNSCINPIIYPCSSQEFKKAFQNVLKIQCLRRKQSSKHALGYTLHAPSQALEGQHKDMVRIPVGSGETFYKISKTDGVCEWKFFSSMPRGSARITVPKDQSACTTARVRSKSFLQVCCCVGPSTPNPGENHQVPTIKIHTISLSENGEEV

[3] = target: T3, Alpha-1A adrenergic receptor (Bos taurus, UniProt P18130); assay: In vitro for the displacement of [3H]prazosin binding to bovine Alpha-1A adrenergic receptor
T3 sequence (P18130 whole entry): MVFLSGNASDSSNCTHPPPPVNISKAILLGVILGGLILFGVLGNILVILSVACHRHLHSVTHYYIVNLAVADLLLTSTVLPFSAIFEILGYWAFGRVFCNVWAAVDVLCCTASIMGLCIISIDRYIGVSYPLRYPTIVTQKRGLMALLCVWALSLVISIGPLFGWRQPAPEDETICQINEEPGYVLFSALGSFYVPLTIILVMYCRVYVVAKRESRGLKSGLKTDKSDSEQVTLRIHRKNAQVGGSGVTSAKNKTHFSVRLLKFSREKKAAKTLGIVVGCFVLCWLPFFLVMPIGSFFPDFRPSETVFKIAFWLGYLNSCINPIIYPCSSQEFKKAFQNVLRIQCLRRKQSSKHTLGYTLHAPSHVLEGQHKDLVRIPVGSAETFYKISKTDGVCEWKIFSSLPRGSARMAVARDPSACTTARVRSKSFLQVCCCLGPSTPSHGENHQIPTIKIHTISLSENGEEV

| Kb [1] | Kb [2] | Ki [3] | SMILES |
| --- | --- | --- | --- |
| 10 nM | 2 nM | – | CN(C)C(=O)c1cccnc1NCCCN1CCN(c2ccccc2C#N)CC1 |
| 10 nM | 2 nM | 0.794 nM | Cc1ccccc1N1CCN(CCCNc2ncccc2C(=O)N(C)C)CC1 |
| 20 nM | 0.794 nM | – | COc1ccccc1N1CCN(CCCNc2ncc(C#N)cc2C(=O)N(C)C)CC1 |
| – | 200 nM | – | Cc1cnccc1N1CCN(CCCNc2ncccc2C(=O)N(C)C)CC1 |
| 15.8 nM | 0.1 nM | – | CN(C)C(=O)c1cccnc1NCCCN1CCN(c2ccccc2OCC(F)(F)F)CC1 |
| 63.1 nM | 0.631 nM | – | CN(C)C(=O)c1cccnc1NCCCN1CCN(c2ccccc2C2CC2)CC1 |
| 10 nM | – | 0.126 nM | COc1ccccc1N1CCN(CCCNc2ncccc2C(N)=O)CC1 |
| 63.1 nM | 0.398 nM | – | CC(C)c1ccccc1N1CCN(CCCNc2ncccc2C(=O)N(C)C)CC1 |
| 79.4 nM | 12.6 nM | – | COc1cc(O)ccc1N1CCN(CCCNc2ncccc2C(=O)N(C)C)CC1 |
| 50.1 nM | – | 0.794 nM | CN(C)C(=O)c1cccnc1NCCCN1CCN(c2ccccc2OCC(C)(C)C)CC1 |
| 316 nM | 12.6 nM | – | CN(C)C(=O)c1cccnc1NCCCN1CCN(c2ccccc2C(F)(F)F)CC1 |
| 31.6 nM | 0.2 nM | – | CCCc1ccccc1N1CCN(CCCNc2ncccc2C(=O)N(C)C)CC1 |
| 15.8 nM | 6.31 nM | 2 nM | CN(C)C(=O)c1cccnc1NCCCN1CCN(c2ccccc2)CC1 |
| 63.1 nM | 5.01 nM | – | CN(C)C(=O)c1cccnc1NCCCN1CCN(c2ccccc2O)CC1 |
| 10 nM | 0.158 nM | 0.0794 nM | CN(C)C(=O)c1cccnc1NCCCN1CCN(c2ccccc2OCC2CC2)CC1 |
| 31.6 nM | 0.631 nM | – | CSc1ccccc1N1CCN(CCCNc2ncccc2C(=O)N(C)C)CC1 |
| 7.94 nM | 0.501 nM | – | CCOc1ccccc1N1CCN(CCCNc2ncccc2C(=O)N(C)C)CC1 |
| 100 nM | 3.16 nM | – | CN(C)C(=O)c1cccnc1NCCCN1CCN(c2ccccc2OC(F)(F)F)CC1 |
| 25.1 nM | 0.316 nM | – | CN(C)C(=O)c1cccnc1NCCCN1CCN(c2ccccc2-c2ncco2)CC1 |
| 39.8 nM | 0.794 nM | – | COc1cc(C)ccc1N1CCN(CCCNc2ncccc2C(=O)N(C)C)CC1 |

Second part, the compound before the results:

| SMILES | Kb [1] | Kb [2] | Ki [3] |
| --- | --- | --- | --- |
| CN(C)C(=O)c1cccnc1NCCCN1CCN(c2ccccc2Cc2ccccc2)CC1 | 79.4 nM | 6.31 nM | – |
| CNC(=O)c1cccnc1NCCCN1CCN(c2ccccc2OC)CC1 | 3.16 nM | 1 nM | – |
| COc1cc(F)ccc1N1CCN(CCCNc2c(C(=O)N(C)C)c[nH]c3ccn[n+]2-3)CC1 | 100 nM | 0.631 nM | – |
| COc1ccccc1N1CCN(CCCNc2ccncc2C(=O)N(C(C)C)C(C)C)CC1 | 251 nM | – | 1.58 nM |
| Cc1noc2ncc(C(=O)N(C)C)c(NCCCN3CCN(c4ccccc4OCC(F)(F)F)CC3)c12 | 79.4 nM | 1.58 nM | – |
| CN(C)C(=O)c1cccnc1N1CCC(NCCOc2ccccc2-c2cncnc2)CC1 | 2510 nM | 20 nM | – |
| COc1ccccc1N1CCN(CCCNc2ncc(O)cc2C(=O)N(C)C)CC1 | 10 nM | 2 nM | – |
| COc1ccccc1N1CCN(CCCNc2ccc(C(=O)N(C)C)cn2)CC1 | 31.6 nM | 25.1 nM | – |
| COc1cc(F)ccc1N1CCN(CCCNc2c(C(=O)N(C)C)cnc3c(C)cccc23)CC1 | 316 nM | 7.94 nM | – |
| COc1ccccc1N1CCN(CCCNc2ccc(C)cc2C(=O)N(C)C)CC1 | 20 nM | 0.501 nM | – |
| COc1ccccc1N1CCN(CCCNc2ncccc2C(=O)C2CC2)CC1 | 2 nM | 0.501 nM | – |
| CN(C)C(=O)c1cccnc1N1CCC(NCCOc2ccccc2OCC(F)(F)F)CC1 | 63.1 nM | 1.58 nM | 1.58 nM |
| COc1ccccc1N1CCN(CCCNc2ccccc2C(=O)N(C)C)CC1 | 15.8 nM | 1 nM | 0.398 nM |
| COc1ccccc1N1CCN(CCCNc2ncccc2C(=O)C(C)(C)C)CC1 | 6.31 nM | – | 0.398 nM |
| COc1ccccc1N1CCN(CCCNc2ccncc2C(=O)N(C)C)CC1 | 50.1 nM | 12.6 nM | 0.794 nM |
| COc1ccccc1N1CCN(CCC(=O)Nc2ccccc2C(=O)N(C)C)CC1 | 63.1 nM | – | 1.58 nM |
| Cc1nn(C)c2ncc(C(=O)N(C)C)c(NCCCN3CCN(c4ccc(F)cc4-c4ncco4)CC3)c12 | 200 nM | 0.126 nM | – |
| Cc1ccc(N(CC2=NCCN2)c2cccc(O)c2)cc1 [PHENTOLAMINE] | – | 6.31 nM | 0.794 nM |
| COc1ccccc1N1CCN(CCCNc2cccc(C)c2C(=O)N(C)C)CC1 | 63.1 nM | 3.16 nM | – |
| COc1ccccc1N1CCN(CCCNc2nc(C)cc(C)c2C(N)=O)CC1 | 39.8 nM | 10 nM | 1.58 nM |
| COc1ccccc1N1CCN(CCCNc2ccccc2C(=O)c2ccccc2)CC1 | 10 nM | 31.6 nM | – |

| SMILES | Kb [1] | Kb [2] | Ki [3] |
| --- | --- | --- | --- |
| CN(C)C(=O)c1cnc2c(Cl)cccc2c1NCCCN1CCN(c2ccccc2OCC(F)(F)F)CC1 | 126 nM | 0.794 nM | – |
| COc1ccccc1N1CCN(CCCNc2c(C)c(=O)n(C)c(=O)n2C)CC1 | – | 3.98 nM | 0.501 nM |
| COc1cc(F)ccc1N1CCN(CCCNc2c(C(=O)N(C)C)cnc3c(C(N)=O)cccc23)CC1 | 158 nM | 0.501 nM | – |
| CNC(=O)c1cnc2c(c(C)nn2C)c1NCCCN1CCN(c2ccccc2OCC(F)(F)F)CC1 | 3.98 nM | 0.1 nM | – |
| CCOc1ccccc1OCCNC1CCN(c2ncccc2C(=O)N(C)C)CC1 | 15.8 nM | – | 3.16 nM |
| COc1ccccc1N1CCN(CCCSc2ccccc2C(=O)N(C)C)CC1 | 12.6 nM | 2 nM | – |
| COc1cc(F)ccc1N1CCN(CCCNc2c(C(=O)N(C)C)cnc3nc(C)ccc23)CC1 | 631 nM | 1.26 nM | – |
| Cc1ccc(N2CCN(CCCNc3ncccc3C(=O)N(C)C)CC2)c(-n2cccc2)c1 | 12.6 nM | 0.02 nM | – |
| COc1cc2nc(N3CCN(C(=O)C4CCCO4)CC3)nc(N)c2cc1OC (racemic) [TERAZOSIN] | – | 20 nM | 2.51 nM |
| Cc1cccc(C)c1N1CCN(CCCNc2ncccc2C(=O)N(C)C)CC1 | – | – | 7.94 nM |
| COc1cc(F)ccc1N1CCN(CCCNc2c(C(=O)N(C)C)cnc3c(C#N)cccc23)CC1 | 398 nM | 1.26 nM | – |
| COc1ccc(N2CCN(CCCNc3ncccc3C(=O)N(C)C)CC2)c(OC)c1 | 1000 nM | 31.6 nM | – |
| COc1cc(F)ccc1N1CCN(CCCNc2c(C(=O)N(C)C)cnc3c2nc(C)n3C)CC1 | 79.4 nM | 0.631 nM | – |
| CC(C)(Cc1c[nH]c2ccc(Cl)cc12)NCCOc1ccccc1OCC1CC1 | – | 50.1 nM | 0.794 nM |
| COc1ccccc1N1CCN(CCCOc2ccccc2C(=O)N(C)C)CC1 | 31.6 nM | 3.98 nM | – |
| COc1cc(F)ccc1N1CCN(CCCNc2c(C(=O)N(C)C)c[nH]c3c(Cl)cn[n+]2-3)CC1 | 158 nM | 0.794 nM | – |
| CN(C)C(=O)c1cnc2ccccc2c1NCCCN1CCN(c2ccccc2OCC(F)(F)F)CC1 | 100 nM | 3.98 nM | – |
| COc1ccccc1N1CCN(CCCNc2ncncc2C(=O)N(C)C)CC1 | 50.1 nM | 3.98 nM | – |
| CN(C)C(=O)c1cnc2c(c(C(C)(C)C)nn2C)c1NCCCN1CCN(c2ccccc2OCC(F)(F)F)CC1 | 63.1 nM | 2.51 nM | – |
| COc1ccccc1N1CCN(CCCNc2ncccc2C(=O)N2CCCC2)CC1 | 20 nM | – | 0.794 nM |
